Compound activity deposited in PubChem by Sanford-Burnham Center for Chemical Genomics.
CCR6 antagonist: CCR6 (human) receptor antagonism; CHO-K1 CCR6 PathHunter beta-arrestin, luminescence, CCL20-stimulated; inhibition, % at 20 µM; actives 0.49% (n = 340,000);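 active = compounds whose inhibition of the agonist-driven luminescence signal at 20 µM reaches about 50%, limit read from the data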;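 also: cells stimulated with CCL20 at 14 nM final; plate controls were DMSO with CCL20 for no effect and DMSO without agonist for full effect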
EBI2 antag: antagonists of human EBI2 receptor. P32249. EBI2 beta-arrestin recruitment, luminescence, 7a,25-OHC stimulated. inhibition, % at 5 µM. actives 0.81% (n = 360,000); in the data active = inhibition above about 38%;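 also: enzyme fragment complementation signal reports receptor beta-arrestin coupling in cells; 0% = agonist plus DMSO wells and 100% = wells without agonist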
APJ ag: activates the human apelin receptor APJ. activation, % at 20 µM. P35414. actives 0.11% (n = 330,000). CHO-K1 APJ PathHunter beta-arrestin, luminescence; 0% DMSO wells, 100% apelin;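 active = activation more than six SD over the plate average, tested at 20 µM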;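 also: 0% = DMSO alone and 100% = apelin-13 at 10 nM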
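Test system: CHO-K1 APJ beta-arrestin complementation cell line | Compound: Single test compound dose, 20 µM final, 1% DMSO | Incubation: Compound 90 min 25 °C, reagent 1 h | Measured by: beta-gal luminescence | Read-out basis: APJ–arrestin association signal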
hiPSC survival: hiPSC single-cell survival enhancement; survival enhancement, % at 20 µM; actives 0.044% (n = 360,000); ATPlite luminescence; 100% = ROCK inhibitor wells, 0% = DMSO; in the data active = survival enhancement above about 18%;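 also: cells exposed to compounds for 16 hours before the ATP read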
CXCR6 inh: inhibitors of human CXCR6 receptor; O00574; CHO-K1 PathHunter CXCR6 beta-arrestin, luminescence; inhibition, % at 20 µM; actives 0.36% (n = 360,000); AID 602244; in the data active = inhibition above about 34%, passing the limit was not always enough;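 also: antagonist mode with CXCL16 agonist at 10 nM final; 0% = 10 nM CXCL16 with DMSO and 100% = unstimulated wells without agonist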
Target sequence (O00574 whole entry, looked up): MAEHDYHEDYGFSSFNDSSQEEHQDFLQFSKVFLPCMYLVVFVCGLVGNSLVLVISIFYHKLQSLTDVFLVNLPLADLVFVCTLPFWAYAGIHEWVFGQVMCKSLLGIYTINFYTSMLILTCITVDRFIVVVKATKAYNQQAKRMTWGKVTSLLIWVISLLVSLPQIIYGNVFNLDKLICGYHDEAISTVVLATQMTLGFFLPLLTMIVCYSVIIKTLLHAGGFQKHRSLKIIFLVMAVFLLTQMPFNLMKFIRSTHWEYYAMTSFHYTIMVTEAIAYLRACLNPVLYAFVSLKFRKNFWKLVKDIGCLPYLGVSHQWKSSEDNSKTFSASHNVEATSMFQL
APJ antagonist: blocks the human apelin receptor APJ | P35414 | CHO-K1 APJ beta-arrestin complementation, luminescence | inhibition, % at 20 µM | actives 0.32% (n = 330,000) | AID 2521;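 active = inhibition above about 40% at 20 µM, limit read from the data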;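 also: cells challenged with 10 nM apelin-13 agonist together with compound; plate controls were apelin-13 plus DMSO wells for no effect and DMSO wells lacking apelin-13 for full effect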
APJ ag confirm: APJ receptor agonism confirmation; shares compounds with APJ ag; CHO-K1 APJ PathHunter beta-arrestin, luminescence; activation, % at 20 µM; actives 10% (n = 310); AID 2764;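 active = activation above 40%, taking the highest of four retests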;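 also: plate controls were DMSO wells for no effect and apelin-13 at 10 nM for full effect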
An asterisk follows results filed as active. Rows were chosen to be rich in hits. Some 1.5% of all compounds tested hit in one or more screens of this group.

O=C(CSc1nnc(N2CCCC2)n1-c1ccccc1Cl)N1CCN(c2ccccn2)CC1 was read as CCR6 antagonist 6, EBI2 antag -12, APJ ag -2, hiPSC survival 0, CXCR6 inh -4 and APJ antagonist 7.
Screening CC(CC(=O)NCCc1ccc(F)cc1)c1ccccc1 (stereo not drawn) returned CCR6 antagonist 12, EBI2 antag 17, APJ ag -4, hiPSC survival 1, CXCR6 inh -17 and APJ antagonist -14.
For Cc1ccc(CCN=c2c([N+](=O)[O-])nn(-c3ccccc3)n2O)cc1 the results were CCR6 antagonist -24, EBI2 antag -9, APJ ag 14*, hiPSC survival 0, CXCR6 inh -13, APJ antagonist -46 and APJ ag confirm 25.
For Cc1ccc2c(c1)c(=O)c1c3n2CCN(C(=O)CCl)C3CC1 (stereo not drawn) the results were CCR6 antagonist -4, EBI2 antag -21, APJ ag 37*, hiPSC survival -1, CXCR6 inh 1, APJ antagonist -15 and APJ ag confirm 22.
For O=S1(=O)CCOC[C@H](c2ccccc2)N1Cc1ccccc1F the results were CCR6 antagonist 10, EBI2 antag -9, APJ ag -4, hiPSC survival -2, CXCR6 inh -1 and APJ antagonist -21.
COC(=O)c1cc(=O)n(-c2ccc(F)cc2)c(=Nc2ccc(F)cc2)s1 was read as CCR6 antagonist 21, EBI2 antag 16, APJ ag -1, hiPSC survival 5, CXCR6 inh 14 and APJ antagonist 12.
For N#Cc1ccc(OCC(O)CN2CCN(CC(O)COc3ccc(C#N)cc3)CC2)cc1 (stereo not drawn) the results were CCR6 antagonist -1, EBI2 antag 15, APJ ag 0, hiPSC survival 0, CXCR6 inh 8 and APJ antagonist 8.
For CCOc1ccc(Nc2nc(NCC3CCCO3)c3ccccc3n2)cc1 (stereo not drawn) the results were CCR6 antagonist -3, EBI2 antag 66*, APJ ag 13*, hiPSC survival -1, CXCR6 inh 8, APJ antagonist -25 and APJ ag confirm 29.
Screening COc1ccc(/C=N/Nc2cc(C)nc3ccc(OC)cc23)c(OC)c1 returned CCR6 antagonist 10, EBI2 antag -12, APJ ag 61*, hiPSC survival -1, CXCR6 inh 23, APJ antagonist -14 and APJ ag confirm 64*.
`Cc1nnc(N2CCCC(C(=O)Nc3cc(F)ccc3F)C2)c2nn(-c3ccccc3)c(C)c12` (stereo not drawn) gave CCR6 antagonist 4, EBI2 antag -10, APJ ag 21*, hiPSC survival 1, CXCR6 inh 0, APJ antagonist -20 and APJ ag confirm 30.
Screening Cc1cc(C)nc(/N=c2/ssnc2Cl)c1 returned CCR6 antagonist 13, EBI2 antag 33, APJ ag 1, hiPSC survival -1, CXCR6 inh 0 and APJ antagonist -7.
`CC(=O)c1ccc(N=Nc2ccc(C)cc2)cc1` gave CCR6 antagonist 15, EBI2 antag 9, APJ ag -5, hiPSC survival 0, CXCR6 inh 12 and APJ antagonist 27.
For O=C(O)c1cc(N=Nc2c(O)[nH]c3ccc([N+](=O)[O-])cc23)ccc1Cl the results were CCR6 antagonist 40, EBI2 antag 11, APJ ag -7, hiPSC survival 0, CXCR6 inh 40* and APJ antagonist 36.
O=C(NCCc1cn2ccccc2n1)c1cc(COc2ccc3ncccc3c2)on1 was read as CCR6 antagonist -21, EBI2 antag 6, APJ ag 31*, hiPSC survival 0, CXCR6 inh -3, APJ antagonist -13 and APJ ag confirm 4.
CCN1C(c2ccccc2)=C(c2ccccc2)S/C1=C\C=C1/SC(=S)N(C)C1=O was read as CCR6 antagonist -31, EBI2 antag -14, APJ ag 115*, hiPSC survival -4, CXCR6 inh 0, APJ antagonist -90 and APJ ag confirm 292*.
For COc1cc(C(C#N)N2N=C(c3ccccc3)CC2c2ccccc2)ccc1O (stereo not drawn) the results were CCR6 antagonist 4, EBI2 antag 2, APJ ag -4, hiPSC survival 0, CXCR6 inh 8 and APJ antagonist -3.
For CCCOc1ccc(/C=C2\SC(=S)N(CC3CCCO3)C2=O)cc1 (stereo not drawn) the results were CCR6 antagonist 12, EBI2 antag 15, APJ ag 1, hiPSC survival 3, CXCR6 inh 7 and APJ antagonist -8.
CC(C)C[C@@H](C(=O)NC1CCN(Cc2ccccc2)CC1)N1C(=O)N2CCc3c([nH]c4ccccc34)[C@@]2(C)C1=O was read as CCR6 antagonist 21, EBI2 antag 14, APJ ag 24*, hiPSC survival -2, CXCR6 inh 9, APJ antagonist 16 and APJ ag confirm 25.
For COC(=O)CCSc1cc(NCCOC(C)=O)c([N+](=O)[O-])c2nonc12 the results were CCR6 antagonist 33, EBI2 antag 2, APJ ag -3, hiPSC survival 2, CXCR6 inh 27 and APJ antagonist 21.
COc1ccc(NC(=O)c2ccc(=O)[nH]c2)cc1S(=O)(=O)N1CCOCC1 was read as CCR6 antagonist 1, EBI2 antag -4, APJ ag -1, hiPSC survival 0, CXCR6 inh 11 and APJ antagonist 11.
For O=C(CSc1nnc(-c2ccc(Cl)cc2)n1-c1ccc(Cl)cc1)N/N=C/c1ccco1 the results were CCR6 antagonist -34, EBI2 antag 16, APJ ag 18*, hiPSC survival 2, CXCR6 inh -22, APJ antagonist -80 and APJ ag confirm 17.
For Cc1ccc(NC(=O)Cc2nc(-c3c[nH]c(C(=O)N4CCCC4)c3)cs2)c(C)c1 the results were CCR6 antagonist -3, EBI2 antag -5, APJ ag -1, hiPSC survival 0, CXCR6 inh 1 and APJ antagonist 9.
`CCOc1ccccc1CNC(=O)Cn1ccc2cc(S(=O)(=O)N3CCC(C)CC3)ccc21` gave CCR6 antagonist 16, EBI2 antag 9, APJ ag 3, hiPSC survival 2, CXCR6 inh 8 and APJ antagonist 6.
Cc1cccc(NC(=S)NNC(=O)c2cccc([N+](=O)[O-])c2)c1 was read as CCR6 antagonist 18, EBI2 antag -7, APJ ag -5, hiPSC survival 0, CXCR6 inh 17 and APJ antagonist 27.
For Cc1ccc(Nc2nc(NCc3ccco3)c3ccccc3n2)cc1 the results were CCR6 antagonist -18, EBI2 antag -22, APJ ag 14*, hiPSC survival -1, CXCR6 inh -5, APJ antagonist -36 and APJ ag confirm 19.
